A selection: hits, their analogues and other compounds. The true share with any hit is near 2.3%.
TRPC6 inhibitor – inhibitors of mouse TRPC6 channel; HEK293-TRPC6, membrane potential dye, ACh-evoked depolarization; hits give low values; B-score at 10 µM; actives 1.1% (n = 310,000); AID 2553; Q61143;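 active = B-score under library mean minus 3 SD, initial fluorescence not abnormally high, positive integrated signal ratio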;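 note: B-score derived from integrated fluorescence ratio over the kinetic read; more negative B-score means stronger inhibition of depolarization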
TRPC4 agonist – opens the mouse TRPC4 cation channel; HEK293 TRPC4beta/mu-opioid, Fluo4 calcium fluorescence; hits give high values; B-score at 10 µM; actives 0.49% (n = 310,000);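 active = B-score above 5 SD of library B-scores, and initial fluorescence ratio not above library mean plus 5 SD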;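 note: positive B-score marks a calcium rise read as TRPC4 activation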
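Assay system: HEK293 cells stably co-expressing mouse TRPC4beta and mu-opioid receptor / Timing: Fluo4 dye loading 45 min at room temperature, 110 s recording / Signal: Fluo4 calcium-sensitive dye fluorescence, kinetic, 1 Hz baseline / Read-out: integrated baseline-normalised fluorescence ratio, converted to per-well B score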
TRPC4 potent – allosteric potentiators of mouse TRPC4 channel; Q9QUQ5; actives 0.42% (n = 310,000); B-score at 10 µM; AID 2227; HEK293 TRPC4beta/mu-opioid, DAMGO EC20, Fluo-4 Ca2+ flux; hits give high values;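 active = B-score of calcium response area above 5 SD of library B-scores, with initial fluorescence ratio within 5 SD of library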;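 note: B-score of integrated fluorescence ratio over time as area under calcium response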
TRPC4 block – inhibitors of mouse TRPC4 channel; Q9QUQ5; HEK293 TRPC4beta/mu-opioid, DAMGO-evoked Fluo4 calcium flux; hits give low values; B-score at 10 µM; actives 0.39% (n = 300,000); AID 2247;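 active = B-score over 3 SD under the library average, no early fluorescence shift, positive overall ratio signal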
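Test system – stable TRPC4beta/mu-opioid receptor HEK293 cells · Probe or stimulus – DAMGO, a submaximal dose followed by a maximal one · Dosing – one concentration per compound · Signal – Fluo4 calcium fluorescence by kinetic imaging, 5 s 1 Hz baseline · Evaluation – per-well B score of integrated baseline-normalized Fluo4 ratio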
TRPC6 activator – activators of mouse TRPC6 channel; HEK293-TRPC6 membrane potential dye fluorescence; hits give high values; actives 0.13% (n = 310,000); AID 2550; B-score at 10 µM;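 active = B-score of the integrated fluorescence ratio above library mean plus 3 SD, and starting fluorescence ratio within library mean plus 5 SD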;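 note: higher score means more depolarization so channel activation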
Numbers without * were called inactive.

For COc1ccc(CC(NC(=O)c2ccccc2)C(=O)NCC(=O)O)cc1 (stereo unspecified) the results were TRPC6 inhibitor inactive, TRPC4 agonist inactive, TRPC4 potent inactive, TRPC4 block inactive and TRPC6 activator inactive.
CCOC(=O)C1(CCc2ccccc2)CCN(Cc2ccccn2)CC1 was read as TRPC6 inhibitor inactive, TRPC4 agonist inactive, TRPC4 potent inactive, TRPC4 block -8* and TRPC6 activator inactive.
`CCOC(=O)C1C(=O)C=C(c2ccc(C)cc2)CC1c1cccc([N+](=O)[O-])c1` (stereo unspecified) gave TRPC6 inhibitor inactive, TRPC4 agonist inactive, TRPC4 potent 24*, TRPC4 block inactive and TRPC6 activator inactive.
Screening C=CCN1CCN(C(c2cccc(OC)c2OC)c2nnnn2CCC(C)C)CC1 (stereo unspecified) returned TRPC6 inhibitor inactive, TRPC4 agonist inactive, TRPC4 potent inactive, TRPC4 block -7* and TRPC6 activator inactive.
`COc1ccc(N2CCN(Cc3nc4ccccc4n3C)CC2)cc1` gave TRPC6 inhibitor inactive, TRPC4 agonist 124*, TRPC4 potent inactive, TRPC4 block inactive and TRPC6 activator inactive.
Screening C/C(=N\N(c1ccccc1)c1ccccc1)c1ccc(N)cc1 returned TRPC6 inhibitor inactive, TRPC4 agonist inactive, TRPC4 potent 24*, TRPC4 block inactive and TRPC6 activator inactive.
Screening CC1CCc2c(C(=O)N3CCN(S(=O)(=O)c4cccs4)CC3)csc2C1 (stereo unspecified) returned TRPC6 inhibitor inactive, TRPC4 agonist inactive, TRPC4 potent 29*, TRPC4 block inactive and TRPC6 activator inactive.
For CCC(C)NC(=O)COCc1cc(-c2ccc3c(c2)OCO3)on1 (stereo unspecified) the results were TRPC6 inhibitor inactive, TRPC4 agonist inactive, TRPC4 potent inactive, TRPC4 block inactive and TRPC6 activator inactive.
Screening Cc1ccc(F)cc1NC(=O)CN1C(=O)NC2(CCCc3ccccc32)C1=O (stereo unspecified) returned TRPC6 inhibitor inactive, TRPC4 agonist inactive, TRPC4 potent inactive, TRPC4 block inactive and TRPC6 activator inactive.
CC1(c2ccc(OC(F)F)cc2)NC(=O)N(CC(=O)Nc2ccc3c(c2)OCO3)C1=O (stereo unspecified) was read as TRPC6 inhibitor inactive, TRPC4 agonist 89*, TRPC4 potent 12*, TRPC4 block inactive and TRPC6 activator inactive.
`CCCCC(=O)Nc1cc(N(C)C)nc2ccccc12` gave TRPC6 inhibitor inactive, TRPC4 agonist inactive, TRPC4 potent inactive, TRPC4 block inactive and TRPC6 activator inactive.
`CCN1C(=O)C(=O)N(CC(=O)c2[nH]c(C)c(C(C)=O)c2C)C1=O` gave TRPC6 inhibitor inactive, TRPC4 agonist inactive, TRPC4 potent inactive, TRPC4 block inactive and TRPC6 activator inactive.
Cc1cc(OCC(=O)N(C(C)C)C(C)C)cc(C)c1Br was read as TRPC6 inhibitor inactive, TRPC4 agonist inactive, TRPC4 potent 38*, TRPC4 block inactive and TRPC6 activator inactive.
Screening c1ccc(CNc2nc(-c3cccnc3)nc3ccccc23)cc1 returned TRPC6 inhibitor inactive, TRPC4 agonist inactive, TRPC4 potent inactive, TRPC4 block inactive and TRPC6 activator inactive.
Screening COC(=O)Cn1c(=O)c2c(nc3n2CCCN3CCc2ccccc2)n(C)c1=O returned TRPC6 inhibitor inactive, TRPC4 agonist inactive, TRPC4 potent inactive, TRPC4 block inactive and TRPC6 activator inactive.
`O=C(CN1CCN(S(=O)(=O)c2ccc(F)cc2)CC1)Nc1ccc(F)cc1F` gave TRPC6 inhibitor inactive, TRPC4 agonist inactive, TRPC4 potent inactive, TRPC4 block inactive and TRPC6 activator inactive.
`CCOc1ccc(S(=O)(=O)NNS(=O)(=O)c2ccc(C)cc2C)cc1` gave TRPC6 inhibitor inactive, TRPC4 agonist inactive, TRPC4 potent inactive, TRPC4 block inactive and TRPC6 activator inactive.
Screening O=C(N/N=C/C(Br)=C/c1ccccc1)c1ccccc1[N+](=O)[O-] returned TRPC6 inhibitor inactive, TRPC4 agonist inactive, TRPC4 potent 12*, TRPC4 block inactive and TRPC6 activator inactive.
Screening Cc1nn(Cc2noc(C(=O)NCc3ccccn3)n2)c(C)c1Br returned TRPC6 inhibitor inactive, TRPC4 agonist inactive, TRPC4 potent inactive, TRPC4 block inactive and TRPC6 activator inactive.
For COc1c2ccoc2nc2c(OC)c(O)ccc12 the results were TRPC6 inhibitor inactive, TRPC4 agonist inactive, TRPC4 potent inactive, TRPC4 block inactive and TRPC6 activator inactive.
For Cc1ccc(C(=O)NC(=S)NNC(=O)c2ccccc2[N+](=O)[O-])cc1 the results were TRPC6 inhibitor inactive, TRPC4 agonist 53*, TRPC4 potent inactive, TRPC4 block inactive and TRPC6 activator inactive.
For CCOC(=O)c1cnc2ccccc2c1NCc1ccco1 the results were TRPC6 inhibitor inactive, TRPC4 agonist inactive, TRPC4 potent inactive, TRPC4 block -6* and TRPC6 activator inactive.
`O=C(c1ccc(CN2CCOCC2)cc1)N1CCN(c2ccccc2)CC1` gave TRPC6 inhibitor inactive, TRPC4 agonist inactive, TRPC4 potent inactive, TRPC4 block -6* and TRPC6 activator inactive.
For N#CC(C#N)=Cc1cccn1-c1ccc(C(=O)O)cc1 the results were TRPC6 inhibitor inactive, TRPC4 agonist inactive, TRPC4 potent inactive, TRPC4 block inactive and TRPC6 activator inactive.
`CCOC(=O)CN1N=C(/C=C/c2ccc(C(C)C)cc2)CCC1=O` gave TRPC6 inhibitor inactive, TRPC4 agonist inactive, TRPC4 potent 11*, TRPC4 block inactive and TRPC6 activator inactive.
Screening CC1(C)CC(=O)c2cc(C(=O)NCc3ccco3)c(=O)n(-c3ccc(Cl)cc3)c2C1 returned TRPC6 inhibitor inactive, TRPC4 agonist 121*, TRPC4 potent inactive, TRPC4 block inactive and TRPC6 activator inactive.
`CCOC(=O)CCn1c(=O)c2c(nc(Br)n2Cc2ccccc2)n(C)c1=O` gave TRPC6 inhibitor inactive, TRPC4 agonist inactive, TRPC4 potent inactive, TRPC4 block -5* and TRPC6 activator inactive.
CCN(CC)CCOC(c1ccccc1)c1ccc(C)cc1 (stereo unspecified) was read as TRPC6 inhibitor inactive, TRPC4 agonist inactive, TRPC4 potent inactive, TRPC4 block inactive and TRPC6 activator inactive.
Screening COc1ccc(C(CNC(=O)CSc2ccccc2C)N(C)C)cc1 (stereo unspecified) returned TRPC6 inhibitor inactive, TRPC4 agonist 116*, TRPC4 potent inactive, TRPC4 block inactive and TRPC6 activator inactive.
